# Results as given in ChEMBL document CHEMBL4049408, “Exploration of 2-((Pyridin-4-ylmethyl)amino)nicotinamide Derivatives as Potent Reversal Agents against P-Glycoprotein-Mediated Multidrug Resistance” (J Med Chem, 2017).
# Activity calls are given as the source filed them. No cut-off for these calls is given here.
# Legend:
# [1] = Inhibition of CYP3A4 in rat liver microsomes assessed as 6beta-hydroxytestosterone formation using testosterone as substrate by reverse-phase HPLC analysis; type: ADME
# [2] = test system: K562/A02; experiment: Effect on ABCB1 level in human K562/A02 cells at 0.1 to 5 uM after 72 hrs by Western blot analysis; type: functional, cell-based
# Method in brief: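 K562/A02 cells exposed to 0.1, 1.0 or 5.0 µmol/L compound for 72 h. ABCB1 detected by western blot; band intensity expressed as a ratio to β-tubulin.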
# [3] = biological target: T1, ATP-dependent translocase ABCB1 (Homo sapiens, UniProt P08183); experiment: Inhibition of ABCB1 ATPase in human ABCB1 membrane fraction assessed as decrease in ATPase activity at 0.5 uM preincubated with compound followed by addition of MgATP measured after 1 hr by luciferase reporter gene assay relative to control; type: cell membranes
# T1 sequence (P08183 whole entry): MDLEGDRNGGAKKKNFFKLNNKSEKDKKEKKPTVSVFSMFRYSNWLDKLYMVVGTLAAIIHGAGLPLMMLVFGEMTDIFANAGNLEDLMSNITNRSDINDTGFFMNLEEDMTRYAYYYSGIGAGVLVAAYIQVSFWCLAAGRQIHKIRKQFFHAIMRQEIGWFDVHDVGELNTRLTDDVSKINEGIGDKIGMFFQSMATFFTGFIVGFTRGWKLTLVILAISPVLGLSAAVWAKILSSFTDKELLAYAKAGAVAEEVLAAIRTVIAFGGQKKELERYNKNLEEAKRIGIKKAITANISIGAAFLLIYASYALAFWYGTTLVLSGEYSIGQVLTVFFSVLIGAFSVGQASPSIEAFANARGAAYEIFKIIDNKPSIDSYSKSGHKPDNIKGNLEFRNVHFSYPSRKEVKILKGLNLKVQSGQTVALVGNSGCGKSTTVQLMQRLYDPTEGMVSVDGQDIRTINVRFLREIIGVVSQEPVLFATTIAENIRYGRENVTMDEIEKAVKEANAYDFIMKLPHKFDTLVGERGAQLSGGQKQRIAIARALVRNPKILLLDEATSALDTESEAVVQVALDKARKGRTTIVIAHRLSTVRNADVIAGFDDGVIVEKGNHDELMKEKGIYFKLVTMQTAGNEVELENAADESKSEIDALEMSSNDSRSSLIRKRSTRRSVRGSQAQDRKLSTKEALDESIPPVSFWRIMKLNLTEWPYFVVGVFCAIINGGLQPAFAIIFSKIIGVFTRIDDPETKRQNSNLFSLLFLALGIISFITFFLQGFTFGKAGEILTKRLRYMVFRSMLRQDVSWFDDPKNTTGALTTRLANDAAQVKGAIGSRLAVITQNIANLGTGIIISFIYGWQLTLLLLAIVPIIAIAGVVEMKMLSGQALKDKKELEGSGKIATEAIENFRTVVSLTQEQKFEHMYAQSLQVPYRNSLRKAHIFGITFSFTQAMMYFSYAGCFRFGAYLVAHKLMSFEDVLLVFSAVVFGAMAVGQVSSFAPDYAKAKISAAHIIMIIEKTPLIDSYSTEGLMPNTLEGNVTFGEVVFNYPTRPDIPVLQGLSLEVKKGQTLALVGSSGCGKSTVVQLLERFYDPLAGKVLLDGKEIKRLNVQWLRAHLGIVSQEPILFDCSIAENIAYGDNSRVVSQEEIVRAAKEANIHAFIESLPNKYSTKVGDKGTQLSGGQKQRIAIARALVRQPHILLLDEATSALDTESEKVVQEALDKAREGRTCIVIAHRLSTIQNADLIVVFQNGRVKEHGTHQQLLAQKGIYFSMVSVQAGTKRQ
# [4] = biological target: T1, ATP-dependent translocase ABCB1; experiment: (§1) Inhibition of ABCB1 in human K562/A02 cells assessed as potentiation of adriamycin-mediated cytotoxicity by measuring reduction in ADR IC50 at 5 uM preincubated for 24 hrs followed by compound washout and subsequent addition of adriamycin measured after 48 hrs by MTT assay relative to control; type: cell-based
# Method in brief: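 K562/A02 cells incubated with modulator at 5.0 µM, then washed out. Reversal fold = IC50 without inhibitor / IC50 with inhibitor. Mean ± SD of three independent tests.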
# [5] = test system: GES1; experiment: Cytotoxicity against human GES-1 cells after 48 hrs by MTT assay; type: cell-based; settings: GES1, 48 h
# Method in brief: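 Survival of GES-1 cells measured across a range of compound concentrations to give the IC50. Mean ± SD of three independent tests.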
# [6] = test system: K562/A02; experiment: Cytotoxicity against human K562/A02 cells overexpressing P-gp after 48 hrs by MTT assay; type: functional, cell-based; settings: K562/A02, 48 h
# Method in brief: (§2)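 MTT viability in parental K562 and P-gp-overexpressing K562/A02 cells. Compound alone at a concentration series gives the IC50. Mean ± SD of three independent tests.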
# [7] = test system: K562/A02; experiment: Cytotoxicity against human K562/A02 cells assessed as cell survival at 5 uM after 48 hrs by MTT assay relative to control; type: cell-based; settings: k562/a02, 48 h, 5 µM
# Method in brief: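 MTT viability assay in P-gp-overexpressing, ADM-resistant K562/A02 cells, alongside parental K562. […] Values are mean ± SD of three independent tests.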
# [8] = Selectivity index, ratio of IC50 for human GES-1 cells to EC50 for inhibition of ABCB1 in human K562/A02 cells assessed as potentiation of adriamycin-induced cytotoxicity by measuring compound concentration required for reduction of ADR IC50
# Method in brief: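 SI = IC50 in GES-1 cells divided by EC50 for reversal of adriamycin resistance in K562/A02 cells.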
# [9] = biological target: T1, ATP-dependent translocase ABCB1; experiment: as §1, with “washout for 24 hrs” for “washout”; type: cell-based
# Method in brief: (§3)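 K562/A02 cells incubated with modulator at 5.0 µM, then washed out. Adriamycin IC50 determined at 0, 6, 12 or 24 h after removal, with an unwashed comparison. Reversal fold = IC50 without inhibitor / IC50 with inhibitor. Mean ± SD of three independent tests.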
# [10] = biological target: T1, ATP-dependent translocase ABCB1; experiment: Inhibition of ABCB1 in human K562/A02 cells assessed as potentiation of daunorubicin-mediated cytotoxicity at 5 uM after 48 hrs by MTT assay; type: cell-based
# Method in brief: (§4)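 K562/A02 cells given daunorubicin, paclitaxel, vinblastine (P-gp substrates) or cyclophosphamide (non-substrate), each with modulator at 5.0 µM; cytotoxicity then measured. Mean ± SD of three independent tests.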
# [11] = biological target: T1, ATP-dependent translocase ABCB1; experiment: Inhibition of ABCB1 in human K562/A02 cells assessed as increase in intracellular Rh123 accumulation at 5 uM up to 90 mins by flow cytometry; type: cell-based; settings: 1.5 h
# Method in brief: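 K562/A02 cells treated with 5.0 µM modulator; Rh123-associated mean fluorescence intensity read by flow cytometry at 5, 10, 25, 30, 60 and 90 min. Untreated cells as negative control. Mean ± SD of three experiments.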
# [12] = Inhibition of CYP3A4 in rat liver microsomes assessed as 6beta-hydroxytestosterone formation at 40 uM using testosterone as substrate by reverse-phase HPLC analysis; type: ADME
# [13] = biological target: T1, ATP-dependent translocase ABCB1; experiment: as §1, with “washout for 12 hrs” for “washout”; type: cell-based; method in brief: as §3
# [14] = biological target: T1, ATP-dependent translocase ABCB1; experiment: Inhibition of ABCB1 in human K562/A02 cells assessed as potentiation of paclitaxel-mediated cytotoxicity at 5 uM after 48 hrs by MTT assay; type: cell-based; method in brief: as §4
# [15] = test system: K562; experiment: Cytotoxicity against human K562 cells after 48 hrs by MTT assay; type: functional, cell-based; settings: K562, 48 h; method in brief: as §2
# [16] = biological target: T1, ATP-dependent translocase ABCB1; experiment: Inhibition of ABCB1 in human K562/A02 cells assessed as increase in intracellular adriamycin accumulation at 1 uM after 2.5 hrs by spectrofluorimetric analysis; type: cell-based
# Method in brief: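 Intracellular adriamycin measured by its autofluorescence using spectrofluorometry after 2.5 h accumulation in K562/A02 cells. Modulator tested at concentrations up to 5.0 µM; parental K562 and untreated K562/A02 cells as comparators. Mean ± SD of three experiments.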
# [17] = test system: K562/A02; experiment: Potentiation of cyclophosphamide-mediated cytotoxicity against human K562/A02 cells at 5 uM after 48 hrs by MTT assay; type: functional, cell-based; method in brief: as §4
# [18] = biological target: T1, ATP-dependent translocase ABCB1; experiment: Inhibition of ABCB1 in human K562/A02 cells assessed as potentiation of vinblastine-mediated cytotoxicity at 5 uM after 48 hrs by MTT assay; type: cell-based; method in brief: as §4
# [19] = biological target: T1, ATP-dependent translocase ABCB1; experiment: as §1, with “washout for 6 hrs” for “washout”; type: cell-based; method in brief: as §3
# [20] = biological target: T1, ATP-dependent translocase ABCB1; experiment: Inhibition of ABCB1 in human K562/A02 cells assessed as potentiation of adriamycin-mediated cytotoxicity by measuring reduction in ADR IC50 at 5 uM after 48 hrs by MTT assay relative to control; type: cell-based
# Method in brief: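 K562/A02 cells exposed to a series of adriamycin concentrations with modulator at 5.0 µM; 0.1% DMSO as solvent control. IC50 read by MTT. Reversal fold = IC50 without inhibitor / IC50 with inhibitor. Mean ± SD of three independent tests.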
# [21] = biological target: T1, ATP-dependent translocase ABCB1; experiment: Substrate activity at ABCB1 ATPase in human ABCB1 membrane fraction assessed as increase in ATPase activity at 0.5 uM preincubated with compound followed by addition of MgATP measured after 1 hr by luciferase reporter gene assay relative to control; type: cell membranes
# [22] = biological target: T1, ATP-dependent translocase ABCB1; experiment: Substrate activity at ABCB1 ATPase in human ABCB1 membrane fraction assessed as increase in ATPase activity at 5 uM preincubated with compound followed by addition of MgATP measured after 1 hr by luciferase reporter gene assay relative to control; type: cell membranes
# [23] = biological target: T1, ATP-dependent translocase ABCB1; experiment: Substrate activity at ABCB1 ATPase in human ABCB1 membrane fraction assessed as increase in ATPase activity at 50 uM preincubated with compound followed by addition of MgATP measured after 1 hr by luciferase reporter gene assay relative to control; type: cell membranes
# [24] = test system: K562; experiment: Resistance index, ratio of IC50 for human K562/A02 cells to IC50 for human K562 cells; type: functional
# Method in brief: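 Adriamycin IC50 measured by MTT in K562/A02 and in parental K562 cells. Fold resistance is the ratio of the resistant-line IC50 to the sensitive-line IC50. Mean ± SD of three independent tests.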
SMILES,IC50 [6] [µM],Activity [7],IC50 [15] [µM],fold change (FC) [20],further results
CC(=O)N1CCN(c2ccc(OCC3COC(Cn4ccnc4)(c4ccc(Cl)cc4Cl)O3)cc2)CC1 (stereo not drawn) [KETOCONAZOLE],–,–,–,–,inhibition (INH) [1]: Dose-dependent effect
COc1cc2c(cc1OC)CN(CCc1ccc(NC(=O)c3cccnc3NCc3ccncc3)cc1)CC2,74.9,Non-Toxic,55.4,–,Activity [2]: inactive; inhibition (INH) [3]: Active; fold change (FC) [4]: 27.98; IC50 [5]: > 100 µM; Ratio IC50/EC50 [8]: >836.1; fold change (FC) [9]: 7.84; inhibition (INH) [10]: Active; inhibition (INH) [11]: Active; inhibition (INH) [12]: Not Active; fold change (FC) [13]: 14.54; inhibition (INH) [14]: Active; inhibition (INH) [16]: Active; Activity [17]: inactive; inhibition (INH) [18]: Active; fold change (FC) [19]: 20.03
O=C(Nc1ccc2c(c1)Cc1ccccc1-2)c1cccnc1NCc1ccncc1,> 100,Non-Toxic,70,13.65,–
N#CC1(c2ccc(NC(=O)c3cccnc3NCc3ccncc3)cc2)CCCC1 [RIVOCERANIB],19.8 to 20.8,–,14.9 to 15.9,8.63 to 8.71,fold change (FC) [21]: 1.41; fold change (FC) [4]: 7.35; fold change (FC) [9]: 2.46; inhibition (INH) [11]: Active; fold change (FC) [22]: 2.68; fold change (FC) [13]: 3.97; inhibition (INH) [16]: Active; fold change (FC) [19]: 6.12
COc1ccc(CCN(C)CCCC(C#N)(c2ccc(OC)c(OC)c2)C(C)C)cc1OC (stereo not drawn),31.3 to 33.6,–,36.7 to 37.3,–,fold change (FC) [23]: 2.56; inhibition (INH) [11]: Active
COc1cc2c(cc1OC)C(c1ccco1)N(C(=O)c1cccnc1NCc1ccncc1)CC2 (stereo not drawn),> 100,Non-Toxic,> 100,1.52,–
Cc1cccc(Cl)c1NC(=O)c1cnc(NC(=O)c2cccnc2NCc2ccncc2)s1,86,Non-Toxic,57.7,7.95,–
COc1cccc2c1C(=O)c1c(O)c3c(c(O)c1C2=O)C[C@@](O)(C(=O)CO)C[C@@H]3O[C@H]1C[C@H](N)[C@H](O)[C@H](C)O1.Cl [DOXORUBICIN HYDROCHLORIDE],54 to 56.8,–,0.51 to 0.58,–,Ratio IC50 [24]: 105.8
CN1CCN(CCc2ccc(NC(=O)c3cccnc3NCc3ccncc3)cc2)CC1,> 100,Non-Toxic,> 100,2.04,–
COc1cc2c(cc1OC)CN(C(=O)c1cccnc1NCc1ccncc1)CC2,85.7,Non-Toxic,72.5,17.97,–
COc1cc2c(cc1OC)C(C(C)(C)C)N(C(=O)c1cccnc1NCc1ccncc1)CC2 (stereo not drawn),> 100,Non-Toxic,> 100,2.66,–
O=C(c1ccccc1)c1ccccc1NC(=O)c1cccnc1NCc1ccncc1,> 100,Non-Toxic,> 100,1.28,–
O=C(Nc1ccc(CCN2CCOCC2)cc1)c1cccnc1NCc1ccncc1,> 100,Non-Toxic,> 100,5.64,–
COc1cc2c(cc1OC)C(c1ccccc1)N(C(=O)c1cccnc1NCc1ccncc1)CC2 (stereo not drawn),> 100,Non-Toxic,> 100,2.96,–
